Assay outcomes deposited in PubChem BioAssay by Broad Institute.
Compounds with a hit are over-represented: about 2.3% of the library has one in this group of screens.
PAX8 inh HTS – PAX8 transcriptional activity inhibition; hit rate 1.2% among 360,000; inhibition, % at 12.6 µM; RMG-I TPO-luciferase reporter, SteadyGlo, 24 h;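 active means mean replicate inhibition at least 60% with every replicate also reaching 60%; inconclusive means only one of the two criteria is met; inactive means mean below 60% and not all replicates reaching 60%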;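 further: luciferase light reporting Pax8 driven TPO promoter activity; plate controls were median of neutral control wells for no effect and mitoxantrone controls for full effect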
FN deposition inh – fibronectin deposition inhibition; inhibition, % at 12.6 µM; hit rate 0.086% among 350,000; AID 743247; AH1F fibroblasts, Alexa488-fibronectin deposition fluorescence, overnight;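 active means mean inhibition across replicates of 30% or more, regardless of how many single replicates reach that level; inconclusive means mean under 30% yet at least half of replicates reach 30%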;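 further: positive control wells lacked labelled fibronectin entirely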
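Material – AH1F fibroblast monolayer, labelled fibronectin deposition · Reagent – labelled fibronectin 24 nM · Timing – 1 h adhesion, overnight exposure · Measured by – fluorescence at 485 nm excitation, 525 nm emission · Read-out – inhibition of fibronectin deposition signal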
Env fusion inh – inhibitors of HIV Env-mediated cell fusion | HeLa-JRFL Env/CEM21 cell fusion, luciferase | inhibition, % at 12.3 µM | hit rate 1.1% among 360,000;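 active means mean replicate inhibition score of at least 50 and every replicate individually at or above 50; inconclusive means only one of the two criteria met; inactive means mean below 50 and not all replicates reaching 50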;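 further: 0% = plate neutral controls and 100% = maraviroc near 300 nM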
CFTR F508del cor – correctors of CFTR F508del function in bronchial epithelial cells; CFBE cells, YFP halide quenching; stimulated with forskolin plus potentiator P3; % fluorescence drop versus neutral controls; activity (quench increase), % at 7.58 µM; hit rate 0.36% among 350,000;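 active means mean added fluorescence quench of at least 8% versus neutral control, with both replicates also reaching 8%; inconclusive means only one of the mean or replicate conditions met; inactive means mean below 8% and not both replicates reaching 8%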;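 further: cells transiently co-express mutant CFTR-F508del with the halide-sensitive YFP; corrector assay measuring rescue of mutant channel to the surface after 24 h compound exposure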
PGC1a acetyl inh – lowers PGC1a acetylation signal in U2OS cells; AlphaScreen anti-acetyl-lysine; with virally co-expressed GCN5 acetyltransferase; inhibition, % at 15.6 µM; hit rate 0.17% among 350,000; AID 651687;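 active means every replicate shows inhibition of at least 40%; inconclusive means mean inhibition at least 40% but some replicate below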;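 further: 0% = neutral control wells and 100% = positive control wells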
EWS-Fli block – EWS/Fli transcriptional activity inhibition. inhibition, % at 12.6 µM. hit rate 0.67% among 350,000. AID 651661. A673 NR0B1-luciferase reporter, viability-normalised;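 active means mean inhibition of at least 50% after viability correction, with every replicate also passing that limit; inconclusive means mean reaches 50% but only one of two replicates passes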;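 further: firefly luciferase signal divided by Alamar Blue viability fluorescence both relative to DMSO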
Active calls of the source: *; [ ] = another dose, or the depositor's remark.

Screening COc1ccc(NC(=O)N(C)C[C@H]2OCCCC[C@H](C)Oc3ccc(NC(=O)Nc4cccc5ccccc45)cc3C(=O)N([C@H](C)CO)C[C@H]2C)cc1 returned PAX8 inh HTS 6, Env fusion inh -21[16.7 µM], CFTR F508del cor 0, PGC1a acetyl inh -13 and EWS-Fli block -8.
`CCCNC(=O)C[C@H]1C[C@H]2c3cc(NC(=O)Nc4ccccc4)ccc3O[C@H]2[C@@H](CO)O1` gave PAX8 inh HTS 12, FN deposition inh -4, Env fusion inh 44[16.7 µM], CFTR F508del cor 1, PGC1a acetyl inh 0 and EWS-Fli block 1.
For C[C@H]1CN([C@@H](C)CO)C(=O)Cc2cc(NC(=O)c3ccncc3)ccc2O[C@H]1CN(C)S(C)(=O)=O the results were PAX8 inh HTS 12, Env fusion inh 15[16.7 µM], CFTR F508del cor -1, PGC1a acetyl inh -2 and EWS-Fli block -3.
`Cc1ccc(S(=O)(=O)N2C[C@@H](O)COC[C@H]3O[C@H](CC(=O)N[C@H]4CCN(Cc5ccccc5)C4)CC[C@@H]32)cc1` gave PAX8 inh HTS 0, FN deposition inh 3, CFTR F508del cor 3, PGC1a acetyl inh -5 and EWS-Fli block 8.
Screening C[C@H](CO)N1C[C@H](C)[C@H](CN(C)C(=O)C2CCOCC2)Oc2ncc(Br)cc2C1=O returned Env fusion inh 10[16.7 µM], CFTR F508del cor -4, PGC1a acetyl inh 17 and EWS-Fli block -6.
`Cc1cccc(NC2=C/C(=N/S(=O)(=O)c3cccs3)c3ccccc3C2=O)c1` gave PAX8 inh HTS -2, FN deposition inh 16 and Env fusion inh 76*.
For Cc1ccc(S(=O)(=O)N(C)C[C@H]2Oc3ccc(NC(=O)C4CCCCC4)cc3CC(=O)N([C@H](C)CO)C[C@H]2C)cc1 the results were Env fusion inh 15[16.7 µM], CFTR F508del cor -2, PGC1a acetyl inh 1 and EWS-Fli block -1.
CC1=CC(=O)N(c2cccc(C(F)(F)F)c2)C1c1ccc(Cl)cc1 (stereo not drawn) was read as FN deposition inh 6, Env fusion inh 66* and PGC1a acetyl inh 1.
For COc1ccc(Cl)cc1NC(=O)C(C)NC(c1ccccc1)c1ccccc1 (stereo not drawn) the results were PAX8 inh HTS -8, FN deposition inh 7, Env fusion inh 59* and PGC1a acetyl inh 3.
For CNC[C@H](CC1CCCCC1)NC[C@H](Cc1ccccc1)NCCC12CC3CC(CC(C3)C1)C2 the results were PAX8 inh HTS 77*, FN deposition inh 60*, Env fusion inh 93*, CFTR F508del cor -1 and EWS-Fli block 26.
For O=C(COc1ccc(F)cc1Cl)Nc1cccc(S(=O)(=O)N2CCCCCC2)c1 the results were PAX8 inh HTS -1, FN deposition inh -1, CFTR F508del cor 8.8* and EWS-Fli block 2.
Screening OCC[C@@H]1C[C@@H](O)[C@H](O)[C@]2(OCc3ccccc32)O1 returned PAX8 inh HTS 2, FN deposition inh 7, Env fusion inh 69*, CFTR F508del cor 6, PGC1a acetyl inh -4 and EWS-Fli block -5.
Screening COc1cccc(-c2cn(CC[C@H]3CC[C@@H](NC(=O)CC4CC4)[C@@H](CO)O3)nn2)c1 returned PAX8 inh HTS 8, FN deposition inh -9, Env fusion inh -101[16.7 µM], CFTR F508del cor -1, PGC1a acetyl inh 9 and EWS-Fli block 5.
For CC1CCC(NC(=O)COc2ccccc2C(N)=O)CC1 (stereo not drawn) the results were PGC1a acetyl inh 1.
COc1ccc(/C=N/Nc2cc(C)nc3ccc(OC)cc23)c(OC)c1 was read as PAX8 inh HTS 87*, FN deposition inh -3, Env fusion inh -29, CFTR F508del cor -14 and EWS-Fli block 66*.
For CC(=O)c1ccc(N=Nc2ccc(N(C)C)cc2)cc1 the results were PAX8 inh HTS -157, FN deposition inh -5, Env fusion inh -487, CFTR F508del cor 3, PGC1a acetyl inh -2 and EWS-Fli block 26.
Screening C[C@H]1CN([C@@H](C)CO)C(=O)Cc2cc(NC(=O)Nc3ccccc3)ccc2O[C@H]1CN(C)S(=O)(=O)c1cccs1 returned PAX8 inh HTS 30, Env fusion inh 70*[16.7 µM], CFTR F508del cor 0, PGC1a acetyl inh 4 and EWS-Fli block 1.
Screening CN1C(=O)c2cc(NS(=O)(=O)c3ccc(Cl)cc3)ccc2OC[C@@H]2O[C@@H](CC(=O)N3CCc4ccccc4C3)CC[C@H]21 returned PAX8 inh HTS 33, FN deposition inh -12, Env fusion inh -10[16.7 µM], CFTR F508del cor 0, PGC1a acetyl inh 0 and EWS-Fli block 8.
`Cc1ccccc1CSc1nnc(-c2cccs2)n1Cc1ccco1` gave PAX8 inh HTS 18, FN deposition inh -4, Env fusion inh -41 and PGC1a acetyl inh -22.
Screening CCCC#Cc1ccc2c(c1)[C@H]1[C@H](CCN1C(=O)C1CCCCC1)[C@@H](CO)N2 returned FN deposition inh -27.
Screening Cc1noc(C)c1S(=O)(=O)N(C)C[C@H]1Oc2ccc(NC(=O)Cc3cn(C)c4ccccc34)cc2C(=O)N([C@H](C)CO)C[C@@H]1C returned FN deposition inh 9.
For O=C(c1ccncc1)N1CC(=O)N2[C@@H](CO)[C@H](c3ccc(-c4ccccc4F)cc3)[C@@H]2C1 the results were PAX8 inh HTS 1, CFTR F508del cor -1, PGC1a acetyl inh -7 and EWS-Fli block 3.
`Cc1nc2ccccc2n1CC(=O)NCc1ccccc1` gave FN deposition inh -3, Env fusion inh 83* and PGC1a acetyl inh -6.
O=C(NCc1ccccc1)C1Cc2c(-c3cccc(F)c3)ccnc2O1 (stereo not drawn) was read as PAX8 inh HTS 55, FN deposition inh -1, Env fusion inh -91, CFTR F508del cor 9.1*, PGC1a acetyl inh -20 and EWS-Fli block 67*.
Screening C[C@@H]1CN([C@H](C)CO)C(=O)Cc2cc(NC(=O)Nc3ccc(C(F)(F)F)cc3)ccc2O[C@H]1CN(C)S(=O)(=O)c1ccc(F)cc1 returned PAX8 inh HTS 9, Env fusion inh 17[16.7 µM], CFTR F508del cor 1, PGC1a acetyl inh -6 and EWS-Fli block -1.
For Cc1ccccc1S(=O)(=O)N1CC[C@@H]2[C@@H](CO)Nc3ccc(-c4ccccc4F)cc3[C@@H]21 the results were PAX8 inh HTS -4, FN deposition inh -9, CFTR F508del cor 2, PGC1a acetyl inh -10 and EWS-Fli block 5.
C=CCN([C@H](C(=O)OC)C(C)C)S(=O)(=O)CCNCc1ccccc1 was read as PAX8 inh HTS 5, FN deposition inh -10, Env fusion inh 62*, CFTR F508del cor -3, PGC1a acetyl inh 0 and EWS-Fli block -2.
O=C(NCc1ccco1)C1CC(c2cc(C(F)(F)F)cc(C(F)(F)F)c2)=NO1 (stereo not drawn) was read as PAX8 inh HTS 5, FN deposition inh 3, Env fusion inh -241, CFTR F508del cor 2 and EWS-Fli block 75*.
